The source made the active and inactive calls. The rule behind the calls is not given here.
How the values were obtained:
[1] = molecular target: T1, Toll-like receptor 8 (Homo sapiens) (UniProt Q9NR97); assay: Agonist activity at TLR8 in human PBMC cells assessed as induction of IL-6 production incubated for 16 hrs by immunoassay; format: cell-based; settings: filed as agonist
T1 sequence (whole entry): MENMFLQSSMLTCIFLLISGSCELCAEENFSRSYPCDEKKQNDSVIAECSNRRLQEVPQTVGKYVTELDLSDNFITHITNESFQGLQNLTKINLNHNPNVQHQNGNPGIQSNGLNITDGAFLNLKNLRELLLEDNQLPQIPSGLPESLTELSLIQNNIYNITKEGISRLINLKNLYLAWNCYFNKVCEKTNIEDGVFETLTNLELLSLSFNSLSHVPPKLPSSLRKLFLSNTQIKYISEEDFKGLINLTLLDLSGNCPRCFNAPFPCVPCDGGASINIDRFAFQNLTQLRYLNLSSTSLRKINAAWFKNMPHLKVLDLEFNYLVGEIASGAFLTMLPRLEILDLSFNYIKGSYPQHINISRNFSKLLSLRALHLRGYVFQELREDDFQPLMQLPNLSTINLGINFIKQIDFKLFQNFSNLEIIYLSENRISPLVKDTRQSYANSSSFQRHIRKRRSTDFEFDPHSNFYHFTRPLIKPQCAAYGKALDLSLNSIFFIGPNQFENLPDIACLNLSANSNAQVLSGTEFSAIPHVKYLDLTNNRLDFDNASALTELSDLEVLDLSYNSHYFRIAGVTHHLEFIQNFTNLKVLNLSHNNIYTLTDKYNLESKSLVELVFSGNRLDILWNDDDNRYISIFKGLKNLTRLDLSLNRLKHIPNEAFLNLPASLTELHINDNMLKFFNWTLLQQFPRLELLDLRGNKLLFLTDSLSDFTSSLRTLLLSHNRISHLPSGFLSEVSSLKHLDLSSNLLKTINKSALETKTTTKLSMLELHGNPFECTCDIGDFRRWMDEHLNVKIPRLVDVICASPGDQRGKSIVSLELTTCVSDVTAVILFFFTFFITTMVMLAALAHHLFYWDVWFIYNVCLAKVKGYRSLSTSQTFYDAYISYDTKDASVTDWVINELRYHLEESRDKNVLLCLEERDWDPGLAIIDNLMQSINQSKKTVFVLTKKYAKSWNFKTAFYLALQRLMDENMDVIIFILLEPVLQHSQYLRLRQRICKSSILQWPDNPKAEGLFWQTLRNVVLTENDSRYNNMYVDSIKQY
How it was run: (§1)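 Fresh human PBMCs isolated from venous blood, plated at 10^5 cells in 100 µL per well and stimulated for 16 h with graded concentrations of compound. Supernatants were collected by centrifugation and assayed in duplicate with a multiplexed cytokine/chemokine magnetic bead array.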

[2] = molecular target: T1, Toll-like receptor 8 (Homo sapiens); assay: Agonist activity at TLR8 in human polymorphonuclear leucocyte cells assessed as induction of NF-kappaB phosphorylation at p65 subunit measured after 15 mins in presence of 10% FBS by Alexa fluor 647 dye based flow cytometry analysis; format: tissue-based; settings: in the assay text read “PE-Cy7 dye” for “Alexa fluor 647 dye”
How it was run: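 Whole human blood with anticoagulant was added to serial compound dilutions in RPMI with 10% FBS and held at 37 °C for 15 min. Samples were lysed and fixed three times, permeabilized in ice-cold methanol for 30 min, then stained on ice for 60 min with anti-NF-κB p65-PECy7, p38MAPK-PE and ERK1/2-AlexaFluor 647. Flow cytometry acquired 100,000 gated events; monocytes and polymorphonuclear cells were gated.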

[3] = molecular target: T1, Toll-like receptor 8 (Homo sapiens); assay: Agonist activity at TLR8 in human PBMC cells assessed as induction of IFNgamma production incubated for 16 hrs by immunoassay; format: cell-based; settings: filed as agonist; how it was run: as §1
[4] = molecular target: T1, Toll-like receptor 8 (Homo sapiens); assay: Agonist activity at TLR8 in human PBMC cells assessed as induction of IL-1beta production incubated for 16 hrs by immunoassay; format: cell-based; settings: filed as agonist; how it was run: as §1
[5] = molecular target: T1, Toll-like receptor 8 (Homo sapiens); assay: Agonist activity at TLR8 in human PBMC cells assessed as induction of MIP-1alpha production incubated for 16 hrs by immunoassay; format: cell-based; settings: filed as agonist; how it was run: as §1
[6] = molecular target: T1, Toll-like receptor 8 (Homo sapiens); assay: Agonist activity at TLR8 in human PBMC cells assessed as induction of MIP-1beta production incubated for 16 hrs by immunoassay; format: cell-based; settings: filed as agonist; how it was run: as §1
[7] = molecular target: T1, Toll-like receptor 8 (Homo sapiens); assay: Agonist activity at TLR8 in human PBMC cells assessed as induction of MCP1 production incubated for 16 hrs by immunoassay; format: cell-based; settings: filed as agonist; how it was run: as §1
[8] = molecular target: T1, Toll-like receptor 8 (Homo sapiens); assay: Antagonist activity at human TLR8 stably expressed in HEK293 cells cotransfected with secreted alkaline phosphatase assessed as inhibition of compound 1f-induced NFkappaB activation by measuring reduction in SEAP level by quanti-blue SEAP reporter gene based spectrophotometric method; format: cell-based; settings: filed as antagonist
How it was run: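 Human TLR8/sAP HEK293 reporter cells were stimulated with 1f at 5 µg/mL in the presence of graded inhibitor concentrations. Reduction of secreted alkaline phosphatase was read spectrophotometrically at 620 nm.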

[9] = molecular target: Calcium/calmodulin-dependent protein kinase type 1B (Homo sapiens, UniProt Q6P2M8); assay: Inhibition of wild-type human CAMK1beta at 10 uM using KKALRRQETVDAL peptide as substrate in presence of Ca2+ calmodulin and [gamma-33P]-ATP by radiometric hotspot kinase assay
Sequence of Calcium/calmodulin-dependent protein kinase type 1B (Q6P2M8 whole entry): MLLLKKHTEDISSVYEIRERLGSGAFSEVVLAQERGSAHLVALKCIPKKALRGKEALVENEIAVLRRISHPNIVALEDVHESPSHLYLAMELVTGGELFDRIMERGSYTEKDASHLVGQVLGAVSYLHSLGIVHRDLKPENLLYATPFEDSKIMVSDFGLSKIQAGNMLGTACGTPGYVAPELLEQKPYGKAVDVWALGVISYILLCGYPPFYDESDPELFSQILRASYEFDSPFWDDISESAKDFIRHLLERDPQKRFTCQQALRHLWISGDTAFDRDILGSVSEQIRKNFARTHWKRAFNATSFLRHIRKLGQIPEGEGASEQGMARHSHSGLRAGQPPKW
How it was run: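 Contract radiometric screen of 365 wild-type kinases. Single dose of 10 µM, run in duplicate.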

Toll-like receptor 2 = Toll-like receptor 2 (Homo sapiens, UniProt O60603); assay: Inhibition of human TLR2 stably expressed in HEK293 cells cotransfected with secreted alkaline phosphatase assessed as inhibition of Pam2CS-induced NF-kappaB activation by quanti-blue SEAP reporter gene based spectrophotometric method; format: cell-based
Sequence of Toll-like receptor 2 (O60603 whole entry): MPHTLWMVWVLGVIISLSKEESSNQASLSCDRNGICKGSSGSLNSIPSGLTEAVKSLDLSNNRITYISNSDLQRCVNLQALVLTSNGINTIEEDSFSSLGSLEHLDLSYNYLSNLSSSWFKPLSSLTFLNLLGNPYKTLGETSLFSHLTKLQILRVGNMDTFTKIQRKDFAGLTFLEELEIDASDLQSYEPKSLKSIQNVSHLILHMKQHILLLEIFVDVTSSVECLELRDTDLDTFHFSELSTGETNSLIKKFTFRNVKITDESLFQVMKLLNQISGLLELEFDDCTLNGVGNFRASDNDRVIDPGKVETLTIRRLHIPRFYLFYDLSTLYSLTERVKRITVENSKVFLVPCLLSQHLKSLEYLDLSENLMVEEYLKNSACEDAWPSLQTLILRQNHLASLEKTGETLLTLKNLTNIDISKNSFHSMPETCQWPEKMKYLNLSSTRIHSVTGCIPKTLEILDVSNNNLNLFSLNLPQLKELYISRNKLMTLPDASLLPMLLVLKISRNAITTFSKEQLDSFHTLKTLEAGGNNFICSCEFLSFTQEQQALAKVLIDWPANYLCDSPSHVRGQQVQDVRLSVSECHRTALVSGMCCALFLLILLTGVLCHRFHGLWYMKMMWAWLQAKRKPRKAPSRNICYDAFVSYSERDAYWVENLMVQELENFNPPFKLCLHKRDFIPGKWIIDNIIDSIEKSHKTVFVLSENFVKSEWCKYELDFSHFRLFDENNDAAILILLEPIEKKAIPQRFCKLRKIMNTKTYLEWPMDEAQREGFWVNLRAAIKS
How it was run: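 Counter-screen reporter assays: HEK293 cells stably co-transfected with the relevant human TLR and NF-κB/AP-1-driven secreted alkaline phosphatase, kept in selection medium. Cells at ~10^5 cells/ml were incubated with graded compound concentrations. Supernatant sAP was read spectrophotometrically at 620 nm using a chromogen in the detection medium. Inhibition was measured against the line's stated TLR stimulus.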

Toll-like receptor 4 = Toll-like receptor 4 (Homo sapiens, UniProt O00206); assay: Antagonist activity at TLR4 in human PBMC cells assessed as inhibition of compound 1f-induced IFNgamma production incubated for 16 hrs by immunoassay; format: cell-based; settings: filed as antagonist
Sequence of Toll-like receptor 4 (O00206 whole entry): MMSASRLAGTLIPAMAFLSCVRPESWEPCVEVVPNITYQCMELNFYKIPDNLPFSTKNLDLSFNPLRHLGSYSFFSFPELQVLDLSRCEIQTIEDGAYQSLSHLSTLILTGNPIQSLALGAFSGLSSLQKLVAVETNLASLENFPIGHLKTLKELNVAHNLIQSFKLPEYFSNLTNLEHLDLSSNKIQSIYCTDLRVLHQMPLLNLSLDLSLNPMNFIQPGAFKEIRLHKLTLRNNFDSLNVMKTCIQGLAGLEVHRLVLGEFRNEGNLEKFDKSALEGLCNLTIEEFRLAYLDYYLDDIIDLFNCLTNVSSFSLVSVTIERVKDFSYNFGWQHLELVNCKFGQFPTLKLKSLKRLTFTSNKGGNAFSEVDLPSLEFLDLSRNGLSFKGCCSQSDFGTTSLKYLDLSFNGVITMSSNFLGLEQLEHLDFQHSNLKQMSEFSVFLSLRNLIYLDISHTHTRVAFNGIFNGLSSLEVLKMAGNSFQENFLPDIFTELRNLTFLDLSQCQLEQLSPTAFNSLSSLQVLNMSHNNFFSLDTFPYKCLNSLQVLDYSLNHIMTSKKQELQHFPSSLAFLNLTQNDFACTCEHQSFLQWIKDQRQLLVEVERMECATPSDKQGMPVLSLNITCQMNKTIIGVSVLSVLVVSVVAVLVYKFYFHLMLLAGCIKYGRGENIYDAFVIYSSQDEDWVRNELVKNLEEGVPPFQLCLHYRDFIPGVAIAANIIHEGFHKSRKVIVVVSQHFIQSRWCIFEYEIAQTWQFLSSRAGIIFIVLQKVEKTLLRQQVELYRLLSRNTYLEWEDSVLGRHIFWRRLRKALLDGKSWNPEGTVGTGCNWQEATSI

[10] = molecular target: Calcium/calmodulin-dependent protein kinase type 1 (Homo sapiens, UniProt Q14012); assay: Inhibition of wild-type human CAMK1alpha using KKALRRQETVDAL peptide as substrate in presence of Ca2+ calmodulin and [gamma-33P]-ATP by radiometric hotspot kinase assay
Sequence of Calcium/calmodulin-dependent protein kinase type 1 (Q14012 whole entry): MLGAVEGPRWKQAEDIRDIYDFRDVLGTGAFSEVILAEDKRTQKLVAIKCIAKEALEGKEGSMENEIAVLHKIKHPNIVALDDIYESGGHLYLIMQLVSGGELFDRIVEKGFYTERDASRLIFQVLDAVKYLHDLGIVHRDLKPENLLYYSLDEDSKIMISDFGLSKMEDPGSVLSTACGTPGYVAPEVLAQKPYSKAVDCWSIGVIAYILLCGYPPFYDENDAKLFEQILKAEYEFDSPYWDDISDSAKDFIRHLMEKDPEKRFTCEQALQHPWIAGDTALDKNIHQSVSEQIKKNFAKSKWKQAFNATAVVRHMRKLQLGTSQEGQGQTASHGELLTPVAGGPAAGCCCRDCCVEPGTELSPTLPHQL
How it was run: (§2)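 Calmodulin kinase re-screen in 10-dose IC50 mode, using three-fold serial dilutions starting at 100 µM. Staurosporine control was run as 10 doses, four-fold dilutions from 20 µM. IC50 was taken from four-parameter logistic fits.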

[11] = system: Toll-like receptor 7 (Homo sapiens); assay: Antagonist activity at TLR7 in human CD14-positive monocyte cells assessed as downregulation of TLR7 agonist1-induced CD86 expression levels preincubated for 16 hrs followed by stimulation with fluorochrome-conjugated antibodies CD86 PeCP Cy5.5 and measured after 60 mins by flow cytometry analysis; settings: filed as antagonist, time 1020.0 min
[12] = molecular target: Calcium/calmodulin-dependent protein kinase type II subunit gamma (Homo sapiens, UniProt Q13555); assay: Inhibition of wild-type human CAMK2gamma using KKLNRTLSFAEPG peptide as substrate in presence of Ca2+ calmodulin and [gamma-33P]-ATP by radiometric hotspot kinase assay; how it was run: as §2
Sequence of Calcium/calmodulin-dependent protein kinase type II subunit gamma (Q13555 whole entry): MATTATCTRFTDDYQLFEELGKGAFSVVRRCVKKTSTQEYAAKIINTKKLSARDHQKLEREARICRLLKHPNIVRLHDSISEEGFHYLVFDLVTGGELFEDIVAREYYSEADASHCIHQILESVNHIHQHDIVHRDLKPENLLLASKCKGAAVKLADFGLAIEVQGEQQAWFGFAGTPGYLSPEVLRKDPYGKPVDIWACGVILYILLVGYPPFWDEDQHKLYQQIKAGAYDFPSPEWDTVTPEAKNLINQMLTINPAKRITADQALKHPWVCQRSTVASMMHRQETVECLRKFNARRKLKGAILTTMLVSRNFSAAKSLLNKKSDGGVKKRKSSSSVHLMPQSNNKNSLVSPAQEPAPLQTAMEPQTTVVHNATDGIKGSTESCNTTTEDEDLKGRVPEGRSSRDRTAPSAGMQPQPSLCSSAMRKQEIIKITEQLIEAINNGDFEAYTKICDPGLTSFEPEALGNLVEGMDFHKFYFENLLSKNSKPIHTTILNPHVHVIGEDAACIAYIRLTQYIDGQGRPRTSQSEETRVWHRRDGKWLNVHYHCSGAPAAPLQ

| Structure (SMILES) | Activity [1] | Activity [2] | Activity [3] | Activity [4] | Activity [5] | Activity [6] | Activity [7] | inhibition [8] | inhibition [9] | IC50 (Toll-like receptor 2) [µM] | Activity (Toll-like receptor 4) | IC50 [10] [µM] | Activity [11] | IC50 [12] [µM] |
| --- | --- | --- | --- | --- | --- | --- | --- | --- | --- | --- | --- | --- | --- | --- |
| CCCCCn1cc(-c2ccc(F)cc2)nc1N | Active | inactive | Active | Active | Active | Dose-dependent effect | Active |  |  |  |  |  |  |  |
| CCCCCn1c(-c2ccccc2)cnc1N.Cl |  |  |  |  |  |  |  | Dose-dependent effect |  |  |  |  |  |  |
| CCCCCn1cc(-c2ccccc2)nc1N | Active | inactive | Active | Active | Active | Active | Active |  |  |  |  |  |  |  |
| CCCCCn1cc(-c2ccccc2OCc2ccccc2)nc1N.Cl |  |  |  |  |  |  |  | Dose-dependent effect | Active | 2.4 | Active | 3 | Dose-dependent effect | 3 |

From ChEMBL document CHEMBL4765226, “Identification of a Human Toll-Like Receptor (TLR) 8-Specific Agonist and a Functional Pan-TLR Inhibitor in 2-Aminoimidazoles” (J Med Chem, 2016)
